A selection: hits, their analogues and other compounds. The true share with any hit is near 2.8%.
ABHD4 inh – ABHD4 (mouse) inhibition, primary FP screen. Q8VD66. purified mABHD4, FP-Rh probe fluorescence polarization. inhibition, % at 8.92 µM. hit rate 0.54% among 370,000. AID 720543;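 active = inhibition exceeding the mean over every tested compound plus 3 SD, cut at about 30% in these data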;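 note: 0% = plate median of compound wells and 100% = S159A mutant with DMSO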
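Test system: mABHD4 protein | Buffer or medium: HEPES pH 7.0 buffer, 150 mM NaCl, 0.01% Pluronic F-127 | Probe or stimulus: FP-Rh fluorescent activity-based probe, added after compound pre-incubation | Timing: Pre-incubation 45 min, probe exposure 60 min, at 25 °C | Technique: Fluorescence polarization, excitation 525 nm, emission 598 nm, BODIPY TMR filters | Repeats: Single well per compound (singlicate)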
PAFAH2 inh – PAFAH2 (human) inhibition; Q99487; recombinant PAFAH2, FP-rhodamine activity probe, fluorescence polarization; inhibition, % at 3.39 µM; hit rate 0.99% among 340,000; AID 492956;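 active = inhibition above the mean over all tested compounds plus 3 SD, cut at about 30% in these data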;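 note: inhibitors block probe labeling of enzyme so polarization drops; 0% = enzyme with DMSO and 100% = wells lacking PAFAH2 protein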
HTRA1 inhibitor – blocks human HTRA1 serine peptidase. Q92743. recombinant HTRA1, FP-rhodamine activity-based probe, fluorescence polarization. inhibition, % at 5.96 µM. hit rate 0.5% among 340,000; in the data active = inhibition above about 36%;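 note: 0% = enzyme with DMSO and 100% = wells lacking enzyme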
PAFAH1B3 FP inh – blocks human PAF acetylhydrolase 1B catalytic subunit 3. hit rate 0.28% among 340,000. recombinant PAFAH1B3, FP-rhodamine probe, fluorescence polarization. Q15102. inhibition, % at 3.39 µM. AID 492972;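 active = inhibition above the screen-wide average of all tested compounds plus 3 SD, cut at about 25% in these data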;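 note: 0% = enzyme with DMSO only and 100% = wells lacking PAFAH1B3 protein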
Target sequence (Q15102 whole entry, looked up): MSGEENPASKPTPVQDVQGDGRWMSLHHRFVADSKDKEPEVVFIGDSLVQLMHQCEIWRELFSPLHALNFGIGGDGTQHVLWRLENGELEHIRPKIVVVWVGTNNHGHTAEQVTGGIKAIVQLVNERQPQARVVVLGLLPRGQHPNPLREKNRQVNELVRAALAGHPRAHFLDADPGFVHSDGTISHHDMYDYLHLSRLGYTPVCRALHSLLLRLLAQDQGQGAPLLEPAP
PAFAH1B2 inh – blocks human PAF acetylhydrolase 1b catalytic subunit 2; P68402; recombinant PAFAH1B2, FP-rhodamine activity probe, fluorescence polarization; inhibition, % at 3.39 µM; hit rate 1.2% among 340,000; AID 492953;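 active = inhibition above the mean of all tested compounds plus 3 SD, cut at about 24% in these data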;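 note: 0% = enzyme with DMSO and 100% = wells lacking PAFAH1B2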
Target sequence (P68402 whole entry, looked up): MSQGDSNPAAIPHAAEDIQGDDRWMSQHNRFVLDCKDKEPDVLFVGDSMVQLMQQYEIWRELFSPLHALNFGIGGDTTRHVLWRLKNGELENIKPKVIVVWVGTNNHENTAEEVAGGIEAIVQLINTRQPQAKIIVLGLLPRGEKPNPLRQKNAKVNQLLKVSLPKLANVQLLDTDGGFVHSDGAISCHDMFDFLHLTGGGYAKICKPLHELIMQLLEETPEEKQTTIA
pPAFAH inh – pPAFAH (human) enzyme inhibition; inhibition, % at 3.39 µM; hit rate 1.5% among 330,000; recombinant pPAFAH, FP-rhodamine probe fluorescence polarization;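 active = inhibition above the mean inhibition across the screen plus 3 SD, cut at about 25% in these data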;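 note: inhibitors block binding of the rhodamine activity-based probe so polarization drops; 0% = enzyme with DMSO and 100% = wells lacking pPAFAH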
PAFAH2 confirm – confirmation of human PAFAH2 inhibitors | shares compounds with PAFAH2 inh | recombinant PAFAH2, FP-rhodamine activity probe, fluorescence polarization | inhibition, % at 3.39 µM | hit rate 65% among 2,300;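 active = mean inhibition over three repeats above a set limit taken from the earlier primary screen, cut at about 30% in these data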;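 note: inhibitor blocks binding of rhodamine activity probe so polarization falls; 0% = enzyme with DMSO and 100% = wells lacking PAFAH2 protein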
Numbers without * were called inactive; nt = no result shown.

SMILES | ABHD4 inh | PAFAH2 inh | HTRA1 inhibitor | PAFAH1B3 FP inh | PAFAH1B2 inh | pPAFAH inh | PAFAH2 confirm
C=CCN(CC#Cc1ccc(C)cc1)Cc1ccc(OC)cc1OC | 3 | nt | nt | nt | nt | nt | nt
O=C(c1cccc(F)c1F)N(Cc1ccccn1)CC1CCCO1 (stereo unspecified) | -2 | nt | nt | nt | nt | nt | nt
O=C(COC(=O)c1ccco1)Nc1ccccc1[N+](=O)[O-] | -8 | 41* | -2 | 2 | 3 | 0 | 28
Cc1ccc(Cl)cc1NS(=O)(=O)c1ccccc1 | -3 | 5 | -6 | 14 | 1 | nt | nt
Cc1cc(NC(=O)c2ccc(Cl)cc2)c(C)cc1O | 4 | -2 | 3 | 7 | 4 | 4 | nt
O=c1cc(C(F)(F)F)nc(SCc2cccc3ccccc23)[nH]1 | -34 | 51* | -55 | 3 | 9 | 3 | 31*
O=C1CCCN1C(=O)CSc1nnnn1-c1ccccc1 | 3 | 37* | 3 | 6 | 12 | 2 | 31*
N=c1c2c(-c3ccccc3)c(-c3ccccc3)n(CCc3ccccc3)c2ncn1CCO | 7 | nt | nt | nt | nt | nt | nt
O=c1c(CO)cc(CO)cc(CO)c1O | 0 | 0 | 11 | 8 | 4 | 7 | nt
CCNc1ccc(C(=O)OCC(=O)NC(C)c2ccccc2)cc1[N+](=O)[O-] (stereo unspecified) | -1 | 83* | 0 | 9 | 9 | 5 | 73*
O=C(COC(=O)/C=C/c1ccc(S(=O)(=O)N2CCOCC2)cc1)NCc1ccc(Cl)cc1 | -3 | 15 | 5 | 1 | 4 | 11 | nt
CC(C)c1ccc(NC2CCCN(C(=O)c3cc(C(C)C)nc(N)n3)C2)cc1 (stereo unspecified) | -2 | 3 | 2 | 7 | 6 | 5 | nt
CCCC(Oc1ccc(Br)cc1)c1nc2c3cc(OC)c(OC)cc3nc(=S)n2[nH]1 (stereo unspecified) | 1 | 33* | 4 | 13 | 15 | 10 | 22
Cc1cc(OC(=O)c2ccc(C)c(C)c2)c([N+](=O)[O-])c(=O)[nH]1 | -11 | 1 | 6 | 6 | 2 | 5 | nt
CCC(C)Sc1nc(O)cc(=O)[nH]1 (stereo unspecified) | -14 | 10 | 1 | 8 | 7 | 7 | nt
COC(=O)[C@]12C[C@H](CC(=O)NCc3ccccc3)C(=O)N(Cc3ccco3)C1=C[C@H](C(C)C)O[C@@H]2C1CC1 | -5 | nt | nt | nt | nt | nt | nt
CCOC(=O)C1CCCN(S(=O)(=O)c2ccc3c4c2CC(=O)N4CC(C)S3)C1 (stereo unspecified) | 10 | 35* | -3 | 3 | -3 | 16 | 18
CCC(=O)N[C@@H]1C[C@@H]2O[C@@H](CO)CC[C@@H]2O[C@@H]1CCc1ccc(-c2cccc(OC)c2)cc1 | -6 | nt | nt | nt | nt | nt | nt
CC(C)=CC(=O)OCC(=O)Nc1cc(C)cc(C)c1 | -3 | 81* | -1 | 11 | 3 | 9 | 85*
CC1(C)CC(=O)C/C(=N/NC(=O)COc2ccc(Cl)cc2Cl)C1 | -2 | 40* | -4 | 11 | -2 | 11 | 22
N/C(Cc1ccc([N+](=O)[O-])cc1)=N\OC(=O)c1ccc2ccccc2c1 | -16 | 62* | -20 | 8 | 0 | 20 | 54*
O=C(CN[C@@H](Cc1c[nH]c2ccccc12)C(=O)NCCc1c[nH]c2ccccc12)NC1CCCCC1 | 9 | nt | nt | nt | nt | nt | nt
Cc1cc(/C=C2\SC(N)=NC2=O)c(C)n1-c1ccccc1 | 3 | 49* | 3 | -4 | 0 | 7 | 33*
Cc1ccc(S(=O)(=O)N2CCCCC2)cc1NC(=O)COC(=O)c1cccn1C | -1 | 39* | -8 | -1 | 6 | 6 | 32*
Cc1cc(C(=O)OCC(=O)Nc2ccccc2F)c(C)o1 | -2 | 39* | -3 | 9 | 0 | 4 | 32*
N#Cc1cccc(NC(=O)COC(=O)c2ccccc2Sc2ccccc2C#N)c1 | -14 | 45* | -12 | -2 | -6 | -8 | 39*

Compound activity from PubChem.
